Source: ChEMBL document CHEMBL1127608, “Non-peptide fibrinogen receptor antagonists. 2. Optimization of a tyrosine template as a mimic for Arg-Gly-Asp” (J Med Chem, 1994)
pIC50: −log10 of the molar value. Peptide text beside a SMILES is read from it.

Key:
[1] = biological target: T1, Integrin alpha-V/beta-3 (Homo sapiens, UniProt P05106+P06756); assay: Inhibition of human umbilical vein endothelial cell adhesion to vitronectin; assay type: functional, cell-based
[2] = biological target: Integrin alpha-5/beta-1 (Homo sapiens, UniProt P05556+P08648); assay: (§1) Inhibition of human umbilical vein endothelial cell adhesion to fibronectin; assay type: functional, cell-based
[3] = biological target: T1, Integrin alpha-V/beta-3; assay: Inhibition of human umbilical vein endothelial cell adhesion to fibrinogen; assay type: functional, cell-based
[4] = biological target: T2, Integrin alpha-IIb/beta-3 (Homo sapiens, UniProt P05106+P08514); assay: Inhibition of platelet aggregation as the concentration necessary to inhibit the change in light.; assay type: functional
Procedure, shortened: (§2)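 Human gel-filtered platelets at 2 × 10^8/mL were mixed with 0.1 mg/mL human fibrinogen, 1 mM CaCl2 and compound, then aggregated with 10 µM ADP. Light transmittance was compared between control and treated samples.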
Target sequence in this assay (P05106 27-788 limits assumed): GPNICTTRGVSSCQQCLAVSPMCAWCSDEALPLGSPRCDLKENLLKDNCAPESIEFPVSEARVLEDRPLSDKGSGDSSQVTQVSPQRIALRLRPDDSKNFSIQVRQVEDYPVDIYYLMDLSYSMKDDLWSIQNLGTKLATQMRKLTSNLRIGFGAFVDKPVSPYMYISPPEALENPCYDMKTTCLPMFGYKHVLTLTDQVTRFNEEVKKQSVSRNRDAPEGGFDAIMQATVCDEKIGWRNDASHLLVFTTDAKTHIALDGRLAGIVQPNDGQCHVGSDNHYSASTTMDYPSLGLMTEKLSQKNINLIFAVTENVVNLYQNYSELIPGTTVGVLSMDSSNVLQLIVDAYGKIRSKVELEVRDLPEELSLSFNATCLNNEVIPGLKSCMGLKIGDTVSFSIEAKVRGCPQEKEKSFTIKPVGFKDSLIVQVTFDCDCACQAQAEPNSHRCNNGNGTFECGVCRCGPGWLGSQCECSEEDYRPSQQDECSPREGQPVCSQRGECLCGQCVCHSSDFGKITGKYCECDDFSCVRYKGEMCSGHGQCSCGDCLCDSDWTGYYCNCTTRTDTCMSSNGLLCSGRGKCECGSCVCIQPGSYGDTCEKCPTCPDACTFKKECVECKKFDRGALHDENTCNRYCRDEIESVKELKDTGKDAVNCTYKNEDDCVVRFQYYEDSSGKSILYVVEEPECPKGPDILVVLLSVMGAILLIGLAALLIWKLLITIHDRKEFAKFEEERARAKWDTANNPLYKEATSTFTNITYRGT
Target sequence in this assay (P08514 32-887 limits assumed): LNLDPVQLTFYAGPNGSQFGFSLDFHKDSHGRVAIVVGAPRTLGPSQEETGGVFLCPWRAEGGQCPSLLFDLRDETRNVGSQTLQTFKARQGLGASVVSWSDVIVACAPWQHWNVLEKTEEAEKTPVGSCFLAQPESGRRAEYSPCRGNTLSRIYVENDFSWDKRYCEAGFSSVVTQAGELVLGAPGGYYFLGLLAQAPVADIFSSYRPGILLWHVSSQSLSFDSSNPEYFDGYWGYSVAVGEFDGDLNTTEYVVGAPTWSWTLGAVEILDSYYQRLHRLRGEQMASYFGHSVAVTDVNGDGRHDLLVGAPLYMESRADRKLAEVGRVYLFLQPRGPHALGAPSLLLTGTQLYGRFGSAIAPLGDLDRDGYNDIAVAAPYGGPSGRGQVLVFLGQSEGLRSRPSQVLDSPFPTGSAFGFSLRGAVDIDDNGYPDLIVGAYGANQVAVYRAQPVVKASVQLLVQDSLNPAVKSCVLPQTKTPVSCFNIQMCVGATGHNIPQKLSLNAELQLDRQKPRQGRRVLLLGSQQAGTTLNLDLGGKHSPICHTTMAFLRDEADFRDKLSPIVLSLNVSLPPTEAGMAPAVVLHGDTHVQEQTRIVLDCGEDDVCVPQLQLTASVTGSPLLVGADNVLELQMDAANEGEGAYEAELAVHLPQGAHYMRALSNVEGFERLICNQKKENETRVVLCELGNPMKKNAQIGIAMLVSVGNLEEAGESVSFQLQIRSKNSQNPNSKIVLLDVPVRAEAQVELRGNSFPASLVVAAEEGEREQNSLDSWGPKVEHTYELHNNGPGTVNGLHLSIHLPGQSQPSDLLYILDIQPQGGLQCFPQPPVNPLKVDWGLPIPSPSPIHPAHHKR
Target sequence in this assay (P08514 891-1039 limits assumed): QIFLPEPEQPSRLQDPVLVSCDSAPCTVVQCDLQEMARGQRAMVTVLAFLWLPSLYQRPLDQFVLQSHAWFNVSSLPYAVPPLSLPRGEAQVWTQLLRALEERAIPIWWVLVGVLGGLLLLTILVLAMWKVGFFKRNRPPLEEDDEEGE

[5] = biological target: T2, Integrin alpha-IIb/beta-3; assay: Inhibition of platelet aggregation by change in light transmittance at 300 uM; assay type: functional; procedure, shortened: as §2
[6] = as §1; assay type: functional, cell-based

Chain of Integrin alpha-5/beta-1 (P05556 21-798 limits assumed): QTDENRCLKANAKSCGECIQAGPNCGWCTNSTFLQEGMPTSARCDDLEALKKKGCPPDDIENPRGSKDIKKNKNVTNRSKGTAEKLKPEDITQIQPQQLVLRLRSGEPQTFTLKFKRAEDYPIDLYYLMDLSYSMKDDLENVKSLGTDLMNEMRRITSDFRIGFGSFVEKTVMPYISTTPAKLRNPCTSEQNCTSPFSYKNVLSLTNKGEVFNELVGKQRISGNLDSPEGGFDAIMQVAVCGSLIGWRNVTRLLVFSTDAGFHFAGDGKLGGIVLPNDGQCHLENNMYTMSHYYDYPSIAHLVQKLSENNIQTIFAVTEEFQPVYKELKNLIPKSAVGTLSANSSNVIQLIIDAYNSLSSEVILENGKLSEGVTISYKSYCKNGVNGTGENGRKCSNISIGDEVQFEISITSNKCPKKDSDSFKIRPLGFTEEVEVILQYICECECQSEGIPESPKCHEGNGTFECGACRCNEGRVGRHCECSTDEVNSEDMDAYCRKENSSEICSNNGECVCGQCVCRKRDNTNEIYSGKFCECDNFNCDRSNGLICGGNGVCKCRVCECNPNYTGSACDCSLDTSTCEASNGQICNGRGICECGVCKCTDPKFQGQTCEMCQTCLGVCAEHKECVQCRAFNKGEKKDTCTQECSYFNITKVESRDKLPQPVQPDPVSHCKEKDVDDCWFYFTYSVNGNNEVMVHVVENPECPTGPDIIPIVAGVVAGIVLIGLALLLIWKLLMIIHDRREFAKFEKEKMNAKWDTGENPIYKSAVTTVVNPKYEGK
Chain of Integrin alpha-5/beta-1 (P08648 42-894 limits assumed): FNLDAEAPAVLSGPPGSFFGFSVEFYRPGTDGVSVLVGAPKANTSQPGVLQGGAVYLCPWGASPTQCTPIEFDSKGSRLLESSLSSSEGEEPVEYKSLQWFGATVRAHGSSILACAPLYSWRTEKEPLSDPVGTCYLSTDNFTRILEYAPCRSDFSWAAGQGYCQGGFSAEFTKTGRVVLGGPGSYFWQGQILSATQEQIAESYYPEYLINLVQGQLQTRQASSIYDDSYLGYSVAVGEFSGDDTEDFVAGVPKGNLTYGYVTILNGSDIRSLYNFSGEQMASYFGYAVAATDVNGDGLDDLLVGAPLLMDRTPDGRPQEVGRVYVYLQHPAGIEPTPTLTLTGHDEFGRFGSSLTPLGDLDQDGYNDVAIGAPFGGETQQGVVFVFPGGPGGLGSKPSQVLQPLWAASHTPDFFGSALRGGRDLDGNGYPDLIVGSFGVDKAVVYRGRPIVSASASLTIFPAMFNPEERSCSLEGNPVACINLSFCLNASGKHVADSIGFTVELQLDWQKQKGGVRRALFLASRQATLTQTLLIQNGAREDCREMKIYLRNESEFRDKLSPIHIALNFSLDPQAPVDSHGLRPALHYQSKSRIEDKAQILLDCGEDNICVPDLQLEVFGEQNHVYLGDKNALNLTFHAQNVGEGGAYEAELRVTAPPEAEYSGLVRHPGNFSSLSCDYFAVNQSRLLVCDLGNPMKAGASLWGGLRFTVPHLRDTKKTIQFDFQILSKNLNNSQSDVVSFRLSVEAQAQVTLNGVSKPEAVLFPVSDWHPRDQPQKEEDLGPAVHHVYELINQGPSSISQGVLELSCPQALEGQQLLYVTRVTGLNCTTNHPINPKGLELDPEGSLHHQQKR
Chain of Integrin alpha-5/beta-1 (P08648 895-1049 limits assumed): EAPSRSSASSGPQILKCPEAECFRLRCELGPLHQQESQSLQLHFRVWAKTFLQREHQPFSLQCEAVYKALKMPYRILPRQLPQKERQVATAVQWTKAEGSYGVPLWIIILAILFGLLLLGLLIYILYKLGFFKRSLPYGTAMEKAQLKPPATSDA
T1 sequence (P05106 27-788 limits assumed): as the sequence (P05106 27-788 limits assumed) above
T1 sequence (P06756 31-889 limits assumed): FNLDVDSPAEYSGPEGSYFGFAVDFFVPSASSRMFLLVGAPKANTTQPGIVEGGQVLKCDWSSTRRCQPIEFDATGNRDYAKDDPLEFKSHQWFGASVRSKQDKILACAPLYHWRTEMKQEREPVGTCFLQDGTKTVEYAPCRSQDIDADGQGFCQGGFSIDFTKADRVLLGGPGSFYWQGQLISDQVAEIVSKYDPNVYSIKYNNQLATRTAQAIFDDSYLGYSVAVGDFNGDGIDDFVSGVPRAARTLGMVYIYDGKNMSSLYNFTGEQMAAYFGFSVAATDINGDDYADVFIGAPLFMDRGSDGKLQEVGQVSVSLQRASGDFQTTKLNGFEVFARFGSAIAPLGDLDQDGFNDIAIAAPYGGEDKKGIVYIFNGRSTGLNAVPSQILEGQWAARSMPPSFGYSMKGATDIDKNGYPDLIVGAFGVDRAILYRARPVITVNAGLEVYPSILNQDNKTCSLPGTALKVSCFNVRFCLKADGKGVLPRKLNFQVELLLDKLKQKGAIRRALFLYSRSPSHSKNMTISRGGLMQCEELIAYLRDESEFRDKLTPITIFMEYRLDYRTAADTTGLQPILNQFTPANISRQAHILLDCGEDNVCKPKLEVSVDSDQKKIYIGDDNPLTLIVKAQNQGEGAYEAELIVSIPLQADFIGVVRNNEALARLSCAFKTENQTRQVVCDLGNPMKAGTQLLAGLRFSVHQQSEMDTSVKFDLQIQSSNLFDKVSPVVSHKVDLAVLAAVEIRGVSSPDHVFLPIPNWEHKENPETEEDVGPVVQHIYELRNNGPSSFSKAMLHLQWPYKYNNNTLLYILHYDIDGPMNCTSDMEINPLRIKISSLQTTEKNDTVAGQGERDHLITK
T1 sequence (P06756 891-1048 limits assumed): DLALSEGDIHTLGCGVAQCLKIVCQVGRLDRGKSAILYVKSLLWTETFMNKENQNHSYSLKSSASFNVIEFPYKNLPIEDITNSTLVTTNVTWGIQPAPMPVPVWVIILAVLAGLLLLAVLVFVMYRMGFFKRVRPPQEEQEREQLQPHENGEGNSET

| pIC50 [1] | pIC50 [3] | pIC50 [4] | SMILES | other results |
| --- | --- | --- | --- | --- |
| 4.85 | 4.47 |  | NC(N)=NCCC[C@H](N)C(=O)NCC(=O)N[C@@H](CC(=O)O)C(=O)N[C@@H](Cc1c[nH]c2ccccc12)C(=O)O (H-RGDW-OH) | pIC50 [2]: 4.57 |
|  |  | 7.46 | CCCCCC(=O)N[C@@H](Cc1ccc(OCCCCC2CCNCC2)cc1)C(=O)O |  |
| 4.25 | 3.80 | 6.59 | O=C(N[C@@H](Cc1ccc(OCCCCC2CCNCC2)cc1)C(=O)O)OCc1ccccc1 | pIC50 [6]: 3.52 |
| 3.82 | 3.48 | 6.11 | CCCCS(=O)(=O)N[C@@H](Cc1ccc(OCCCCCCN)cc1)C(=O)O | pIC50 [2]: < 3.30 |

The remaining lines, values behind:

| SMILES | pIC50 [1] | pIC50 [3] | pIC50 [4] | other results |
| --- | --- | --- | --- | --- |
| NCCCCCCCOc1ccc(C[C@H](NC(=O)OCc2ccccc2)C(=O)O)cc1 | 3.83 | 3.50 |  | pIC50 [2]: < 3.35 |
| O=C(O)[C@H](Cc1ccc(OCCCCC2CCNCC2)cc1)NS(=O)(=O)Cc1ccccc1 |  |  | 7.74 |  |
| NCCCCCCOc1ccc(CCC(=O)O)cc1 |  |  |  | inhibition [5]: 12% |
| NCCCCCCOc1ccc(C[C@H](NC(=O)CCc2ccccc2)C(=O)O)cc1 |  |  | 5.10 |  |
| CCCCS(=O)(=O)N[C@@H](Cc1ccc(OCCCCC2CCNCC2)cc1)C(=O)O [TIROFIBAN] | 4.21 |  |  |  |
| NCCCCCCOc1ccc(C[C@H](NC(=O)OCc2ccccc2)C(=O)O)cc1 |  |  | 4.59 |  |
| CC(C)(C)NCC(O)COc1ccc(C[C@H](NC(=O)OCc2ccccc2)C(=O)O)cc1 (stereo partly drawn) | < 3.52 | < 3.52 |  | pIC50 [6]: < 3.52 |
